According to ChEMBL document CHEMBL5038575, “Novel Functionalized Cannabinoid Receptor Probes: Development of Exceptionally Potent Agonists” (J Med Chem, 2021):
The source made the active and inactive calls. The calls are words filed in the database; no cut-off is given here.

Columns and labels:
Cannabinoid receptor 2 [1] = target: T1, Cannabinoid receptor 2 (Homo sapiens, UniProt P34972); experiment: Displacement of [3H]CP55940 from human CB2 expressed in HEK293 cell membrane assessed as inhibition constant incubated for 1 hr by TopCount scintillation counting method; assay type: cell membranes
Summary of the method: (§1)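 Competition binding against [³H]CP-55,940. CB1 from rat brain membranes; CB2 from membranes of HEK293 cells expressing mouse or human CB2. IC50 obtained by nonlinear regression and converted to Ki. Three independent experiments in triplicate; mean with SEM.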

Cannabinoid receptor 2 [2] = target: T1, Cannabinoid receptor 2; experiment: Agonist activity at 3xHA tagged human CB2 receptor expressed in CHO-K1 cells assessed as reduction in forskolin-stimulated cAMP accumulation by measuring maximal efficacy incubated for 30 mins by cAMP assay relative to CP-55940; assay type: functional, cell-based; conditions: filed as agonist
Summary of the method: (§2)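 CHO-K1 cells stably expressing 3xHA-tagged CB1 or CB2, plated at 4000 cells/well in Opti-MEM with 1% FBS for 3 h at 37 °C. Cells cotreated with 25 μM RO-20-1724, 20 μM forskolin and agonist for 30 min at 37 °C, then lysed. cAMP read by HTRF (665/620 nm) after 1 h at room temperature in the dark. Data normalized to vehicle and 100 nM CP-55,940; three-parameter nonlinear regression; ≥4 experiments in duplicate.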

Cannabinoid receptor 1 [3] = target: Cannabinoid receptor 1 (Rattus norvegicus, UniProt P20272); experiment: Displacement of [3H]CP55940 from rat brain membrane CB1 receptor assessed as inhibition constant incubated for 1 hr by TopCount scintillation counting method; assay type: cell membranes; summary of the method: as §1
Cannabinoid receptor 2 [4] = target: Cannabinoid receptor 2 (Mus musculus, UniProt P47936); experiment: Displacement of [3H]CP55940 from mouse CB2 expressed in HEK293 cell membrane assessed as inhibition constant incubated for 1 hr by TopCount scintillation counting method; assay type: cell membranes; summary of the method: as §1
Cannabinoid receptor 2 [5] = target: T1, Cannabinoid receptor 2; experiment: Agonist activity at 3xHA tagged human CB2 receptor expressed in CHO-K1 cells assessed as reduction in forskolin-stimulated cAMP accumulation incubated for 30 mins by cAMP assay; assay type: functional, cell-based
[6] = target: Cannabinoid receptor 1 (Rattus norvegicus) (UniProt P20272); experiment: Displacement of [3H]CP55940 from rat brain membrane CB1 assessed as reduction in maximum binding capacity at 4 nM incubated for 1 hr by TopCount scintillation counting method relative to control; assay type: cell membranes
Summary of the method: (§3)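 Wash-resistant binding. […] Saturation binding used 25 μg protein, [³H]CP-55,940 at 0.5–23.8 nM and 4 μM unlabeled CP-55,940 for nonspecific binding, 1 h at 30 °C. Samples were filtered and counted by scintillation. Bmax came from one-site fits; % reduction was taken versus untreated control.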

Cannabinoid receptor 1 [7] = target: T2, Cannabinoid receptor 1 (Homo sapiens, UniProt P21554); experiment: Agonist activity at 3xHA tagged human CB1 receptor expressed in CHO-K1 cells assessed as reduction in forskolin-stimulated cAMP accumulation by measuring maximal efficacy incubated for 30 mins by cAMP assay relative to CP-55940; assay type: functional, cell-based; conditions: filed as agonist; summary of the method: as §2
Cannabinoid receptor 2 [8] = target: T1, Cannabinoid receptor 2; experiment: Displacement of [3H]CP55940 from CB2 (unknown origin) assessed as reduction in maximum binding capacity at 4 nM incubated for 1 hr by TopCount scintillation counting method relative to control; summary of the method: as §3
Cannabinoid receptor 1 [9] = target: T2, Cannabinoid receptor 1; experiment: Agonist activity at 3xHA tagged human CB1 receptor expressed in CHO-K1 cells assessed as reduction in forskolin-stimulated cAMP accumulation incubated for 30 mins by cAMP assay; assay type: functional, cell-based
[10] = Toxicity in […] mouse assessed as reduction in gastrointestinal motility by measuring colonic expulsion at 0.1 mg/kg, ip measured after 20 to 220 mins; assay type: organism-based; conditions: in vivo, time 20-220 min
Summary of the method: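 Mice, n = 6–7/treatment, given vehicle (DMSO/Tween 80/saline 2:1:17) or 0.1 mg/kg ip. At 20, 120 and 220 min, under light isoflurane, a 2.5 mm glass bead was inserted 2 cm into the rectum. Time to bead expulsion was recorded.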

[11] = Toxicity in C57BL/6 mouse assessed as reduction in locomotion at 0.1 to 1 mg/kg, ip measured after 20 mins; assay type: organism-based; conditions: in vivo, dose 0.1-1 mg/kg
Summary of the method: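 C57BL/6 mice, n = 6–7/treatment, given ip drug in 2% DMSO/1% Tween 80/saline at 0.1–1.0 mg/kg. Habituated to the apparatus in the morning. Placed in an infrared beam activity monitor 20 min after injection; ambulatory and horizontal counts recorded over 10 min.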

Mus musculus [12] = experiment: Antinociceptive activity in CD-1 mouse model of thermal-induced nociception assessed as maximum efficacy causing increase in tail withdrawal latency administered intraperitonially for 6 hrs by tail flick test; assay type: functional, organism-based; conditions: dose 0.03-1 mg/kg
Summary of the method: (§4)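 Male CD-1 mice, 25–30 g, n = 6/dose, each used once. Drug was dissolved in 2% DMSO, 4% Tween 80 and 4% propylene glycol, then diluted with saline, and given ip at 10 mL/kg. Tail immersed in a 52 °C water bath; latency recorded at baseline and at 20, 60, 180 and 360 min after injection. Results expressed as % maximum possible effect; ED50 given with 95% CI.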

Mus musculus [13] = experiment: Antinociceptive activity in CD-1 mouse model of thermal-induced nociception assessed as maximum efficacy causing increase in tail withdrawal latency at 0.03 mg/kg, ip measured 60 mins post-injection by tail flick test; assay type: functional, organism-based; summary of the method: as §4
[14] = target: Cannabinoid receptor 1 (Rattus norvegicus) (UniProt P20272); experiment: Displacement of [3H]CP55940 from rat brain membrane CB1 assessed as reduction in maximum binding capacity at 4 nM incubated for 1 hr followed by compound washout and measured after 60 to 180 mins by TopCount scintillation counting method; assay type: cell membranes; conditions: filed as agonist
Mus musculus [15] = experiment: Antinociceptive activity in CD-1 mouse model of thermal-induced nociception assessed as maximum efficacy causing increase in tail withdrawal latency at 0.03 to 1 mg/kg, ip measured 20 mins post-injection by tail flick test; assay type: functional, organism-based; conditions: dose 0.03-1 mg/kg; summary of the method: as §4
Mus musculus [16] = experiment: Antinociceptive activity in CD-1 mouse model of thermal-induced nociception assessed as increase in tail withdrawal latency administered intraperitonially for 6 hrs by tail flick test; assay type: functional; conditions: CD-1, ip; summary of the method: as §4
Mus musculus [17] = experiment: Induction of hypothermia in C57BL/6 mouse assessed as reduction in body temperature at 0.1 mg/kg, ip measured after 24 hrs; assay type: toxicity, organism-based; conditions: in vivo

T2 sequence (P21554 whole entry): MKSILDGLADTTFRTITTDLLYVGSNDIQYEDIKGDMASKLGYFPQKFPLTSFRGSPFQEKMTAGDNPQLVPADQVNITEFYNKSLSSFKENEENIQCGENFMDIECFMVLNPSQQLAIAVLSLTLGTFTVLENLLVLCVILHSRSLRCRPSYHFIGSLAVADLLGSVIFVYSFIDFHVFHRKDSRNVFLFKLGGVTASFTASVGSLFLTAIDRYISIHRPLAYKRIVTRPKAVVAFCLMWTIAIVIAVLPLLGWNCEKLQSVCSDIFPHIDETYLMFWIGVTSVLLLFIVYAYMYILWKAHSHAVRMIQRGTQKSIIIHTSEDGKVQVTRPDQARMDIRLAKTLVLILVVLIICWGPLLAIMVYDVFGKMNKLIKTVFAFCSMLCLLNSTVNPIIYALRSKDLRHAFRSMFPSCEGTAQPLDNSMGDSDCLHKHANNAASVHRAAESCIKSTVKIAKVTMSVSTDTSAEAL
Cannabinoid receptor 1 (Rattus norvegicus), sequence (P20272 whole entry): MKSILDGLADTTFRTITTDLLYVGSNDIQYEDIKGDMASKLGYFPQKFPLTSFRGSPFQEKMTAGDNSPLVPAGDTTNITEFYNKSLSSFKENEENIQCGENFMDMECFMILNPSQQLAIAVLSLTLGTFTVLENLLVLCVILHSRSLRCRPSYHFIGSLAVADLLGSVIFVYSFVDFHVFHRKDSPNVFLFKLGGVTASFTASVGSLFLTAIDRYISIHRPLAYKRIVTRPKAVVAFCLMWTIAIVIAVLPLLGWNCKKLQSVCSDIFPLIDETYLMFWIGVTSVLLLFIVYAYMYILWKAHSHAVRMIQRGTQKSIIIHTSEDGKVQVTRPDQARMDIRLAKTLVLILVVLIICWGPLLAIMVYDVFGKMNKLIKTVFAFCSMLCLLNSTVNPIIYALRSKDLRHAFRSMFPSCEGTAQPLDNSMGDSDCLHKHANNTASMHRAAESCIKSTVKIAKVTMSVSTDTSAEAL
Cannabinoid receptor 1 (Rattus norvegicus, UniProt P20272), sequence (P20272 whole entry): as above
T1 sequence (P34972 whole entry): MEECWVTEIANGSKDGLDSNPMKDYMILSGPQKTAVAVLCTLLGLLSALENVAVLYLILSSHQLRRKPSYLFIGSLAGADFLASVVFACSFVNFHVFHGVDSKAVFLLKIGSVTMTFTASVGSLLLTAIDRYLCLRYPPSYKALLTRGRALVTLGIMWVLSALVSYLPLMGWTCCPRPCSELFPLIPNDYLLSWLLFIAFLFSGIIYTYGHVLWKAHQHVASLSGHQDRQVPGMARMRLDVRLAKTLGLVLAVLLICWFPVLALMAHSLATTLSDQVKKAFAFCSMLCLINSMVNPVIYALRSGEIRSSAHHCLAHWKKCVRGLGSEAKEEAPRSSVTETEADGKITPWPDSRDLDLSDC
Cannabinoid receptor 2 (Mus musculus, UniProt P47936), sequence (P47936 whole entry): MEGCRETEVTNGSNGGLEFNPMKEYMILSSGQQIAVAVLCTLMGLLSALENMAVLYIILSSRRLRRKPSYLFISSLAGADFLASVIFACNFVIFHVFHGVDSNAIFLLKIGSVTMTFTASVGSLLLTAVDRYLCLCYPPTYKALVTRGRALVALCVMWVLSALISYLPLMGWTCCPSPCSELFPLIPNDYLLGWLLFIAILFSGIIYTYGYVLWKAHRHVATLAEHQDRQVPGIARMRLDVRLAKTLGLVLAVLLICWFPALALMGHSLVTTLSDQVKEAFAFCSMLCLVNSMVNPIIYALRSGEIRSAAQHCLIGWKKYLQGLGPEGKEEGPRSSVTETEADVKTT

SMILES	Ki (Cannabinoid receptor 2 [1]) [nM]	Emax (Cannabinoid receptor 2 [2]) [%]	Ki (Cannabinoid receptor 1 [3]) [nM]	Ki (Cannabinoid receptor 2 [4]) [nM]	EC50 (Cannabinoid receptor 2 [5]) [nM]	Bmax ([6]; filed as agonist) [%]	Emax (Cannabinoid receptor 1 [7]) [%]	Bmax (Cannabinoid receptor 2 [8]; filed as agonist) [%]	EC50 (Cannabinoid receptor 1 [9]) [nM]	Bmax (Cannabinoid receptor 2 [8]) [%]	other results
CC1(C)Oc2cc(C3(CCCCCCC#N)CCCC3)cc(O)c2[C@@H]2C[C@H](CO)CC[C@H]21	1.4	61	0.8	1	0.96	68	112	45	0.31	–	–
CC1(C)Oc2cc(C3(CCCCCCCN=C=S)CCCC3)cc(O)c2[C@@H]2C[C@H](CO)CC[C@H]21	1	74	0.4	1.1	0.39	51	105	–	0.43	19	–
CC(C)(CCCCCCN=C=S)c1cc(O)c2c(c1)OC(C)(C)[C@@H]1CC[C@@H](CO)C[C@@H]21	3.15	107	0.39	0.8	5.5	65	96	75	5.8	–	–
CC1(C)Oc2cc(C3(CCCCCCCN=C=S)CCCC3)cc(O)c2[C@@H]2C[C@H](CN=C=S)CC[C@H]21	4.2	–	37.6	14.6	–	–	–	–	–	15	Bmax [6]: 37%
CC1(C)Oc2cc(C3(CCCCCCN=[N+]=[N-])CCCC3)cc(O)c2[C@@H]2C[C@H](CO)CC[C@H]21	0.8	–	0.4	0.8	–	87	–	65	–	–	–
CC1(C)Oc2cc(C3(CCCCCCCC#N)CCCC3)cc(O)c2[C@@H]2C[C@H](CN=[N+]=[N-])CC[C@H]21	0.3	–	0.3	1.4	–	–	–	–	–	–	Activity [6]: inactive; Activity (Cannabinoid receptor 2 [8]): inactive
CC(C)(CCCCCCC#N)c1cc(O)c2c(c1)OC(C)(C)[C@@H]1CC[C@@H](CO)C[C@@H]21	0.4	70	0.4	0.8	0.38	76	103	60	0.088	–	Activity [10]: Toxic; Activity [11]: Toxic; Activity (Mus musculus [12]): Dose-Dependent Effect; Activity (Mus musculus [13]): inactive; Activity [14]: Active; Activity (Mus musculus [15]): Active; ED50 (Mus musculus [16]): 0.12 mg/kg; Activity (Mus musculus [17]): Toxic
CC1(C)Oc2cc(C3(CCCCCCCN=[N+]=[N-])CCCC3)cc(O)c2[C@@H]2C[C@H](CO)CC[C@H]21	1.5	–	0.5	1.6	–	48	–	–	–	37	–
CC(C)(CCCCCCN=[N+]=[N-])c1cc(O)c2c(c1)OC(C)(C)[C@@H]1CC[C@@H](CO)C[C@@H]21	1.4	72	0.41	0.8	0.77	75	99	63	0.098	–	–
CC1(C)Oc2cc(C3(CCCCCCCC#N)CCCC3)cc(O)c2[C@@H]2C[C@H](CO)CC[C@H]21	0.4	–	0.5	0.9	–	60	–	40	–	–	–
CC1(C)Oc2cc(C3(CCCCCCCN=[N+]=[N-])CCCC3)cc(O)c2[C@@H]2C[C@H](CN=[N+]=[N-])CC[C@H]21	1.5	–	0.7	1.2	–	–	–	–	–	21	Bmax [6]: 28%
CC1(C)Oc2cc(C3(CCCCCCCC#N)CCCC3)cc(O)c2[C@@H]2C[C@H](CN=C=S)CC[C@H]21	0.6	–	0.4	1.9	–	–	–	–	–	–	Activity [6]: inactive; Activity (Cannabinoid receptor 2 [8]): inactive
CC1(C)Oc2cc(C3(CCCCCCN=C=S)CCCC3)cc(O)c2[C@@H]2C[C@H](CO)CC[C@H]21	1.3	57	1.1	0.9	2.7	–	104	–	0.52	34	Bmax [6]: 39%
CCCCCCC(C)(C)c1cc(O)c2c(c1)OC(C)(C)[C@@H]1CC[C@@H](CO)C[C@@H]21	2.1	–	3	–	–	–	–	–	–	–	Activity [6]: inactive; Activity (Cannabinoid receptor 2 [8]): inactive
